The record followed here is ChEMBL document CHEMBL1141802, “Sesquiterpenoid metabolites with antiplasmodial activity from a Caribbean gorgonian coral, Eunicea sp” (J Nat Prod, 2005).

Values after ≈ are worked out from the molar mass of the structure shown. Active and inactive are the calls of the source. The rule behind the calls is not given here.

In test [1] the test system is Mycobacterium tuberculosis. The test is described as follows: Antimicrobial activity against Mycobacterium tuberculosis H37Rv at 6.25 ug/mL. It counts as functional, organism-based.
A further test deals with Plasmodium falciparum. The experiment in a line: Antimalarial activity against chloroquine-resistant Plasmodium falciparum W2 by Picogreen dye fluorimetry. It counts as functional, organism-based. The method in brief:
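Fluorometric growth-inhibition assay on chloroquine-resistant W2 strain, detecting parasite DNA by PicoGreen intercalation. Result expressed as IC50 in μg/mL.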

In a further test the test system is MOLT-4. The test is described as follows: Cytotoxicity against human MOLT4 cells. It counts as functional, cell-based.
Test [2] in a line: Cytotoxicity against human […] cells. It counts as functional, cell-based.
A further test relates to MCF7. The experiment in a line: Cytotoxicity against human MCF7 cells. It counts as functional, cell-based.
The next test relates to HL-60(TB). The experiment in a line: Cytotoxicity against human HL-60(TB) cells. It counts as functional, cell-based.
In another test the test system is CCRF-CEM. The test is described as follows: Cytotoxicity against human CCRF-CEM cells. It counts as functional, cell-based.
For test [3], the system named is M-phase inducer phosphatase (Cdc25). The experiment in a line: Inhibition of Cdc25.
In test [4] the target is Cyclin-dependent kinase 1/cyclin B1 (Homo sapiens) (UniProt P06493+P14635). The test is described as follows: Inhibition of Cdc2/cyclin B.
Sequence of Cyclin-dependent kinase 1/cyclin B1 (Homo sapiens) (P06493 whole entry, looked up): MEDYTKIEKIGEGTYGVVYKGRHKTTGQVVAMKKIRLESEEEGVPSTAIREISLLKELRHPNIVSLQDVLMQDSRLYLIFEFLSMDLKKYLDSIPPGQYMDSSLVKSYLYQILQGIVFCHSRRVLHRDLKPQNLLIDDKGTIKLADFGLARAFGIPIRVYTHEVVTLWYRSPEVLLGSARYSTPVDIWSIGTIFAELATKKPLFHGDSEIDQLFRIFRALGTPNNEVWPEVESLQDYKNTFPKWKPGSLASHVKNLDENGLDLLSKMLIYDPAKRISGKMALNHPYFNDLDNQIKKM
Sequence of Cyclin-dependent kinase 1/cyclin B1 (Homo sapiens) (P14635 whole entry, looked up): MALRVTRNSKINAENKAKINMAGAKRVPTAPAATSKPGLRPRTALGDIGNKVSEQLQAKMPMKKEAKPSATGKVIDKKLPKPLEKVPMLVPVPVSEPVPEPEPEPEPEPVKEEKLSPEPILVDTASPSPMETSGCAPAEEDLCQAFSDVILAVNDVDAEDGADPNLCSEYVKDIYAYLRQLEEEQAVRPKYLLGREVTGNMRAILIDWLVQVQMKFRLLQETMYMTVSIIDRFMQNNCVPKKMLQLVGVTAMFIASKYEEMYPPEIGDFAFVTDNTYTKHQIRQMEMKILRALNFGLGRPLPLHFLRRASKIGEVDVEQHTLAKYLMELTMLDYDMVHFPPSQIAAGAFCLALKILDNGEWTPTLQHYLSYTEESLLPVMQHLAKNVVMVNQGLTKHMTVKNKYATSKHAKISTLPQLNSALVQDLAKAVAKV

In the case of `C=C[C@@]1(C)CC[C@@H](C(C)=O)[C@@H](OC(=O)/C=C/C(C)(C)O)[C@@H]1C(=C)C`, in [1], the outcome was inactive.

Take `C=C1CC[C@H](O)[C@@]2(C)CC[C@@H]3[C@@H](OC(=O)[C@H]3C)[C@H]12`: in [1], the outcome was inactive. Also, it took 14 µg/mL (≈ 55.9 µM) to reach half-maximal inhibition in the test on Plasmodium falciparum (IC50).

For the molecule `C=C1CC[C@@H]2[C@H](/C=C(\C)CC[C@@H]1O)OC(=O)[C@H]2C`, the concentration for half-maximal inhibition (IC50) (in general, the concentration needed to halve the response being measured) in the test on MOLT-4 was 19.6 µg/mL (≈ 78.3 µM); in test [2], 90.4 µg/mL (≈ 361 µM); with MCF7, 82.2 µg/mL (≈ 328 µM); in the test with HL-60(TB), 51.5 µg/mL (≈ 206 µM); in the test with CCRF-CEM, 31.3 µg/mL (≈ 125 µM); with Plasmodium falciparum, 18 µg/mL (≈ 71.9 µM).

On to `C=C1CC[C@@H](C(C)=O)[C@@H](OC(=O)/C=C/C(C)(C)O)/C=C(\C)CCC1=O`, for which the outcome in test [3], in [1] and in test [4] was inactive. In the test with Plasmodium falciparum, this molecule returned a half-maximal inhibitory concentration (IC50) of 16 µg/mL (≈ 45.9 µM).

As to `C=C[C@@]1(C)CCC2=C(C)C(=O)O[C@H]2[C@@H]1C(=C)C`, in the test on Plasmodium falciparum, the 50% inhibitory concentration (IC50) is above 50 µg/mL.

Regarding `C=C1CC[C@@H](C(C)=O)[C@@H](OC(=O)/C=C/C(C)(C)O)/C=C(\C)CC[C@@H]1O`, the result in test [3] and in test [4] was inactive. This molecule had an IC50 with Plasmodium falciparum of 14 µg/mL (≈ 39.9 µM).

As to `C=C1CC[C@H](O)[C@@]2(C)CC[C@@H](C(C)=O)[C@@H](OC(=O)/C=C/C(C)(C)O)[C@H]12`, the result in test [1] was inactive. The IC50 in the test on Plasmodium falciparum was found to be 10 µg/mL (≈ 28.5 µM).
